The EternaBench riboswitch data

Tested on: MS2 coat protein
Test: apparent Kd, MS2 coat protein; higher = weaker binding; RNA-MaP array; FMN 200 µM where present
Outline: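 The apparent Kd comes from binding curves fitted cluster by cluster, filtered, and summarised as a median. Those curves followed SNAP-549-labelled MS2 coat protein from 0.7 or 1.5 nM, doubling to 3 µM, on Illumina sequencing-chip clusters where stalled E. coli RNA polymerase had transcribed the designs, without and then with constant ligand. The buffer was 100 mM Tris-HCl pH 7.5, 80 mM KCl, 4 mM MgCl2, BSA, DTT, yeast tRNA and Tween-20, and green signal was normalised to red-channel RNA signal and control-cluster median Fmax.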

[1] = designed as: OFF switch for flavin mononucleotide, no ligand
[2] = ligand present: flavin mononucleotide, designed as: OFF switch for flavin mononucleotide
[3] = designed as: ON switch for flavin mononucleotide, no ligand
[4] = ligand present: flavin mononucleotide, designed as: ON switch for flavin mononucleotide

Row | Sequence | apparent Kd [1] | apparent Kd [2] | apparent Kd [3] | apparent Kd [4]
1 | AGUAGAUCAGGAUAUACAUAAAUGAUAAUUAUGUAACUUCUACAUGAGGAUCACCCAUGUAGAAGGGAUCUACA | 0.0126 µM | 0.0131 µM | – | –
2 | AAAUUAAGAAGAGGAUAUUGACAUGAGGAUCACCCAUGUAUUUGGGAGUGUUUACUGAAUUCUUACGAGAAGGCUUACGAACUU | – | 0.19 µM | – | –
3 | UCCUCUUUGAAGAAGGCGUGGUUAUGCUAGCCGCGAGGAUAUUCACAUGAGGAUCACCCAUGUGGAUUUCAGUCCGCUCAAAAC | 0.0102 µM | 0.0229 µM | – | –
4 | CCUAAGGACACAGGAUAUAGCGUGGUGGCCGGGCUCCAACGGCGAGCGGCGCUAGAAGGGUGACCACAUGAGGAUCACCCAUGU | – | – | 0.506 µM | 0.161 µM
5 | AGCAAAAUAAGCAAGGAUAUGUAAUUUGGCACAUGAGGAUCACCCAUGUCAAUCCAUUUUUUUGAACAGAAGGUGCAUUUUUUUU | – | – | 0.0382 µM | 0.0321 µM
6 | CCUCUACAUGAGGAUCACCCAUGUGAGGAUAUGCGAGGCGCGCUCGAUGAGCGCGCCGGUAGAAGGCAUGUGGU | 0.0232 µM | 0.0499 µM | – | –
7 | CGCAACUCUUCACAUGUAAACAUGAGGAUCACCCAUGUAAUGAGAAGGAGGAAGAAGAGAGAUUCCUAGGAUAUCAGAGUUGCG | 0.00683 µM | 0.00652 µM | – | –
8 | AAAAGACAUGAGGAUCACCCAUGUCAGGAUAUCUUCCGUAGGCCGAAUGGCUUCCGGUGGAGAAGGGACAUCGG | 0.0507 µM | 0.104 µM | – | –
9 | GCAUUUAAUACAGGAUAUGUAAGUAUACAUUAGAUUGGUAUAGUCACAACAACAGAAGGGUAGAACAUGAGGAUCACCCAUGUA | – | – | 0.0973 µM | 0.0629 µM
10 | CAUUCGUGUCUAGGAUAUGAGUGACAAGCGCGAGAUUUUCUCGCCGCUAGCUCAGAAGGAGACAUGAGGAUCACCCAUGUAAGG | 0.0601 µM | 0.0118 µM | – | –
11 | AAAGCGUGAGGAUAUGAGGCGCCGGGCCGGUUGGUGCGGAUUCAGAAGGCACAUGAGGAUCACCCAUGUCGGUA | 0.0411 µM | 0.096 µM | – | –
12 | GUCAGCUCAUGAGGAUAUACAACACUGCUUCGGCAGUGUAUUAAGAUCACAUGAGGAUCACCCAUGUAGAAGGCACGAGCUGAU | 0.0129 µM | 0.258 µM | – | –
13 | GCGUAUUAGGUGUAGCUAGUCAUUCAAGAAGGGUGAAGAACAUGAGGAUCACCCAUGUAGUUUAUACAGGAUAUUGAUAUACGC | – | – | 0.528 µM | 0.235 µM
14 | AGGAAGUAAGGAUAUGCUGCUCGUCACUUGCGUGAUGAGUAGCAGAAGGUACAUGAGGAUCACCCAUGUAAAAA | 0.0237 µM | 0.0185 µM | – | –
15 | AUCAAUCAUGUAGGAUAUGCGUGGCGAAGCUAUGCAGAAGGACAUGAGGAUCACCCAUGUCUUUCUGUCUGCGUACGGACAGGA | 0.0194 µM | 0.0729 µM | – | –
16 | CAGGUAGACUGAGGAUAUACAUCUCUGGGCAAACCAGAGUAAAAUUCGACAUGAGGAUCACCCAUGUAGAAGGCAGUCUGCCUG | 0.017 µM | 0.0241 µM | – | –
17 | AUGCCUUAUGUAGGAUAUGCAUAGCGUUGCUAUGCAGAAGGACAUGAGGAUCACCCAUGUAUGUUAUCAUUACAUAUCUGGCAU | 0.0276 µM | 0.271 µM | – | –
18 | CGAUGUUAUGUCAGGAUAUGCGUUGCGAAAGCAAUGUAGAAGGGACAUGAGGAUCACCCAUGUGCUAACCAUCG | 0.0187 µM | 0.0511 µM | – | –
19 | GAUUGAGAGCAGGAUAUCAUAGAAAUGUAUGAAUGAGAAGGGCUCACAUGAGGAUCACCCAUGUGGUCCUAGAU | 0.0272 µM | 0.171 µM | – | –

Row | Sequence | apparent Kd [1] | apparent Kd [2] | apparent Kd [3] | apparent Kd [4]
20 | CGCUACACCCAGAAGGACAUGAGGAUCACCCAUGUAGGAUAUGGGAGACACAGUCCCAUGUAGAGAAAUUACGCUAGUGUAGCG | – | – | – | 0.079 µM
21 | AUACAUACAAAGUUACAUGAGGAUCACCCAUGUUUAUUGGGAAGAAGGGUAACAUUAUUAGAUGUAUAGGAUAUUUCACAAUUG | – | – | 0.537 µM | 0.275 µM
22 | CUGCCGUAGGAGAAGGACGGCGGGUUAUUUUUGUACAUGAGGAUCACCCAUGUAGGAUAUCCUACGUCAGGCGGCCUACUACAG | 0.0137 µM | 0.0198 µM | – | –
23 | CAGGAUAGAGGAUAUACGUAGAUACAGAUUCAUGUAAUCCUACAUGAGGAUCACCCAUGUAGAAGGCUAUCCUG | 0.018 µM | 0.113 µM | – | –
24 | AGUUUGCGGCAGGAUAUCCAUCCGCGGUGUGGUGGAGAAGGGCUGACAUGAGGAUCACCCAUGUGCGUCCUGUA | 0.0232 µM | 0.0325 µM | – | –
25 | CGUAACUGCAUAGGAUAUUGAUACAUGAGGAUCACCCAUGUUUUUCGGAUUAUAUAUAUACUUAGCAAGAAGGAUGGAGUUACG | – | – | 0.0093 µM | 0.00574 µM
26 | AUAGCAUACCGAGGAUAUUCAUAUAAUAAAUAAACAUGAGGAUCACCCAUGUGGCGAAAGCCUAGGGAGAAGGCGGAAUGCUAU | – | – | 0.204 µM | 0.0241 µM
27 | AUGGAUAUCACAGGAUAUGCUAAGGAUACCUUAGCAGAAGGGUGAUCCAUCCUAUGGCUGUACAUGAGGAUCACCCAUGUGUCA | – | – | 0.331 µM | 0.0414 µM
28 | GUGCCUAUCUGAGGAUAUCAACGCACUUGAGCGUGAGAAGGCAGAGGUACAUGAGGAUCACCCAUGUCCUCCAUAAAAUAAAAG | 0.00665 µM | 0.0141 µM | – | –
29 | UAUGGUUAAGUCAGGAUAUACUAAUAGAAAUCUGUGUAGAAGGGACAUGAGGAUCACCCAUGUAUGGUAGUGUU | 0.0687 µM | 0.0751 µM | – | –
30 | UUCAGCGAUCAAGGAUAUCUAUAAACAUGCGGACAUGAGGAUCACCCAUGUUGAUCACCCAUGUGGGAGAAGGUGAACAUGAGG | – | – | 0.174 µM | 0.0729 µM
31 | CUAAAUCAUGUAGGAUAUGCAUGGCGAAGCUACGCAGAAGGACAUGAGGAUCACCCAUGUCUGUCCGACUGCGUACAGUCGGAC | 0.0216 µM | 0.114 µM | – | –
32 | ACCUUACAUGAGGAUCACCCAUGUCAGGAUAUCUCGGACGGCUGAAAACCAACCGUCCAGAGAAGGGACGAGGA | 0.0131 µM | 0.0152 µM | – | –
33 | GAAUGAGAGCAGGAUAUCUUAUAAUUGUAUGAAAGAGAAGGGCUCACAUGAGGAUCACCCAUGUGGUCCUAGAU | 0.042 µM | 0.299 µM | – | –
34 | UUGGACGUCGUAGGAUAUGUAGGAUAUUCCUACAUGAGGAUCACCCAUGUUGACAUGGAUGAAGGACAGAAGGACGAUGUCCAU | – | – | 0.276 µM | 0.357 µM
35 | GGAAGACAAAGUCUUCCAAAUCGAACAUGAGGAUCACCCAUGUAGGAUAUGCUACUCAAAGAGUAGCAGAAGGACAUGUGCUUU | 0.0401 µM | 0.193 µM | – | –
36 | CCAGCCCGUGCAGGAUAUACAUGAGGAUCACCCAUGUAGGAGAAUCCGCCGGUAGAAGGGUACGGACGGGCGUCUGACGCUUGU | 0.00587 µM | 0.00633 µM | – | –
37 | GACCUACAUGAGGAUCACCCAUGUGAGGAUAUAUUGUUAUUUUUAAUAUUUUUUAGUGGUAGAAGGCGCGUGAU | 0.0184 µM | 0.0173 µM | – | –
38 | GUCAGCUCGUGAGGAUAUACAAUACUGCUUCGGCAGUGUAUUAAGAUCACAUGAGGAUCACCCAUGUAGAAGGCACGAGCUGAU | 0.00788 µM | 0.0604 µM | – | –

Row | Sequence | apparent Kd [1] | apparent Kd [2] | apparent Kd [3] | apparent Kd [4]
39 | AUCCGGAGGGAGAAGGGCUAGGAGGUCCAGCUUAUGUGUGUUGCAACAUGAGGAUCACCCAUGUAGCAGGAUAUCCCUUGUAUA | 0.0512 µM | 0.214 µM | – | –
40 | GAUUCACAUGAGGAUCACCCAUGUCGUUAUAUGGGAGGAUAUACGUGGACCGUAGUCCGCGUAGAAGGCCUAAUUG | – | – | 0.378 µM | 0.0812 µM
41 | UUAUUAAAUGUAGGAUAUGCAUAUUAUUAUUAUGCAGAAGGACAUGAGGAUCACCCAUGUAUAUUAUUAUUAUUUAUUAUUUAU | 0.0457 µM | 0.0617 µM | – | –
42 | AGUAAGAUGCAGAAGGUGUUAGCUAGAGCUACGACAUGAGGAUCACCCAUGUACUAAAACCCGUACAAGGAUAUGCAUCUUACA | – | – | 0.00817 µM | 0.00647 µM
43 | UAUUUGCAAGGAUAUGAUUUAAGUAACAUGAGGAUCACCCAUGUUUAUCCGUUGUUAUGUUCAGAAGGUGCGUGAU | 0.0508 µM | 0.0724 µM | – | –
44 | GAAAAACAUGAGGAUCACCCAUGUGAGAAUAUGGGAGGAUAUACGAGGACGAGAGUCAAGGUAGAAGGCCUAAAAG | – | – | 0.0963 µM | 0.0152 µM
45 | CAGUACUGAGGAUAUACAUGAGGAUCACCCAUGUUUUCCAGCUAGGAUACUAGCAAAUGUAGAAGGCAGUACUG | 0.0251 µM | 0.249 µM | – | –
46 | GUAGCAUACCGAGGAUAUUCAUACAAUAAAUAGACAUGAGGAUCACCCAUGUGGCGAAAGCCUUGGGAGAAGGCGGAAUGCUAC | – | – | 0.451 µM | 0.0376 µM
47 | GGAUUACAUGAGGAUCACCCAUGUGAGGAUAUCGAUGUCCCUAGCAGCGUGCGGGACUCGAGAAGGCACUUGGA | 0.0475 µM | 0.248 µM | – | –
48 | GGAUAGGACAGAGGAUAUACGUGCUAGAGAUACUAGCAAAAUUUACUCACAUGAGGAUCACCCAUGUAGAAGGCUGUCCUAUCG | 0.00509 µM | 0.0222 µM | – | –
49 | AACAGUCUAGAGGAUAUGCUGGAUUAAAAUCUGGCAGAAGGCUGGACAUGAGGAUCACCCAUGUAAAUACUACC | 0.0336 µM | 0.162 µM | – | –
50 | GCCAUCGCAUGAGGAUAUGGCACCGUUGCGGUGCCAGAAGGCAUGUCAAAUGACAUGAGGAUCACCCAUGUAGUUAAGAUGGCA | – | – | 0.218 µM | 0.0138 µM
51 | CUGUUCUGUGUAGGAUAUGCAUAUUCCCAUUAUGCAGAAGGACAUGAGGAUCACCCAUGUAUGUUAUUAUCAUGUGUUACAUGC | 0.0376 µM | 0.146 µM | – | –
52 | CCGGAUAUGCAGGAUAUCGUAUCGGAAACGAUACGAGAAGGGUAUACAUGAGGAUCACCCAUGUGCCUUACCGG | 0.0197 µM | 0.0219 µM | – | –
53 | CUCUUGUGAGGAUAUGUAGGUUACGAGAGCAAAACGAACGGACAGAAGGUACAUGAGGAUCACCCAUGUGGGAU | 0.109 µM | 0.0954 µM | – | –
54 | GGUGUGUCAGGAUAUCAACACACGGCAGCAGCGUUAUGCGUUGAGAAGGGACAUGAGGAUCACCCAUGUGACGG | 0.046 µM | 0.0709 µM | – | –
55 | AAUAACAGAGGAUAUACUAUUUUAUGUGUUUGUUGUUUUGAACAUGAGGAUCACCCAUGUAGAAGGCUGAAUGA | 0.0288 µM | 0.0307 µM | – | –
56 | GGUGCGUAUGUGAGGAUAUGCUGGUCCUUGGAUCGGCAGAAGGUACAUGAGGAUCACCCAUGUGGUGUCGUUCC | 0.0975 µM | 0.289 µM | – | –
